Results reported in ChEMBL document CHEMBL3734720, “Synthesis of thiophene-thiosemicarbazone derivatives and evaluation of their in vitro and in vivo antitumor activities” (Eur J Med Chem, 2015).

Assays:
[1] = test system: MCF7; experiment: Antiproliferative activity against human MCF7 cells assessed as growth inhibition after 48 hrs by SRB assay; type: functional; details: MCF7, 48 h
In short: (§1)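 Cells exposed 48 h at 37 °C, 5% CO2 to 0.25, 2.5, 25 and 250 µg/mL in DMSO/RPMI (final DMSO 0.1%); doxorubicin standard at 0.025–25 µg/mL. Plates fixed with 50% TCA before (T0) and after treatment; protein content read by sulforhodamine B at 540 nm. GI50 (µM) from nonlinear regression of concentration–response curves; triplicate.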

[2] = test system: HT-29; experiment: Antiproliferative activity against human HT-29 cells assessed as growth inhibition after 48 hrs by SRB assay; type: functional; details: HT-29, 48 h; in short: as §1
[3] = Antiproliferative activity against human HaCaT cells assessed as growth inhibition after 48 hrs by SRB assay; type: cell-based; in short: as §1
[4] = test system: U-251; experiment: Antiproliferative activity against human U251 cells assessed as growth inhibition after 48 hrs by SRB assay; type: functional; details: U-251, 48 h; in short: as §1
[5] = Antiproliferative activity against human NCI-ADR-RES cells assessed as growth inhibition after 48 hrs by SRB assay; type: functional; in short: as §1
[6] = test system: 786-0; experiment: Antiproliferative activity against human 786-0 cells assessed as growth inhibition after 48 hrs by SRB assay; type: functional; details: 786-0, 48 h; in short: as §1
[7] = test system: K562; experiment: Antiproliferative activity against human K562 cells assessed as growth inhibition after 48 hrs by SRB assay; type: functional; details: K562, 48 h; in short: as §1
[8] = Antiproliferative activity against human UACC62 cells assessed as growth inhibition after 48 hrs by SRB assay; type: functional; details: UACC-62, 48 h; in short: as §1
[9] = test system: NCI-H460; experiment: Antiproliferative activity against human NCI-H460 cells assessed as growth inhibition after 48 hrs by SRB assay; type: functional; details: NCI-H460, 48 h; in short: as §1
[10] = Antiproliferative activity against human PC3 cells assessed as growth inhibition after 48 hrs by SRB assay; type: functional; details: PC-3, 48 h; in short: as §1
[11] = Antitumor activity against mouse EAT implanted in Balb/C mouse assessed as change in paw volume at 40 mg/kg, po administered on day 3 post tumor inoculation measured on day 9 by plethysmometer analysis (reference value: 95.5 +/- 5.2%); type: functional
[12] = Antitumor activity against mouse EAT implanted in Balb/C mouse assessed as change in paw volume at 40 mg/kg, po administered on day 3 post tumor inoculation measured on day 12 by plethysmometer analysis (reference value: 125.5 +/- 7.5%); type: functional
[13] = Antitumor activity against mouse EAT implanted in Balb/C mouse assessed as change in paw volume at 40 mg/kg, po administered on day 3 post tumor inoculation measured on day 3 by plethysmometer analysis (reference value: 40.2 +/- 7.0%); type: functional
[14] = Antitumor activity against mouse EAT implanted in Balb/C mouse assessed as change in paw volume at 40 mg/kg, po administered on day 3 post tumor inoculation measured on day 6 by plethysmometer analysis (reference value: 86.1 +/- 5.7%); type: functional
[15] = Antitumor activity against mouse EAT implanted in Balb/C mouse assessed as change in paw volume at 40 mg/kg, po administered on day 3 post tumor inoculation measured on day 15 by plethysmometer analysis (reference value: 166.5 +/- 6.0%); type: functional
[16] = test system: 786-0; experiment: Cell cycle arrest in human 786-0 cells assessed as accumulation at S phase at 1.25 nM after 24 hrs by propidium iodide based flow cytometric analysis (reference value: 14.6 +/- 1.3%); type: functional
[17] = test system: 786-0; experiment: Cell cycle arrest in human 786-0 cells assessed as accumulation at Sub G1 phase at 1.25 nM after 24 hrs by propidium iodide based flow cytometric analysis (reference value: 3.0 +/- 0.7%); type: functional
[18] = test system: 786-0; experiment: Cell cycle arrest in human 786-0 cells assessed as reduction in G1 phase at 1.25 nM after 24 hrs by propidium iodide based flow cytometric analysis (reference value: 46.7 +/- 0.8%); type: functional; parameters: scale not given: the % may be the effect or the level left
[19] = test system: 786-0; experiment: Cell cycle arrest in human 786-0 cells assessed as accumulation at G2/M phase at 1.25 nM after 24 hrs by propidium iodide based flow cytometric analysis (reference value: 35.7 +/- 0.9%); type: functional
[20] = Antitumor activity against mouse EAT implanted in Balb/C mouse assessed as change in paw volume at 3 mg/kg, ip administered on day 3 post tumor inoculation measured on day 3 by plethysmometer analysis (reference value: 40.2 +/- 7.0%); type: functional
[21] = Antitumor activity against mouse EAT implanted in Balb/C mouse assessed as change in paw volume at 3 mg/kg, ip administered on day 3 post tumor inoculation measured on day 9 by plethysmometer analysis (reference value: 95.5 +/- 5.2%); type: functional
[22] = Antitumor activity against mouse EAT implanted in Balb/C mouse assessed as change in paw volume at 3 mg/kg, ip administered on day 3 post tumor inoculation measured on day 15 by plethysmometer analysis (reference value: 166.5 +/- 6.0%); type: functional
[23] = Antitumor activity against mouse EAT implanted in Balb/C mouse assessed as change in paw volume at 3 mg/kg, ip administered on day 3 post tumor inoculation measured on day 6 by plethysmometer analysis (reference value: 86.1 +/- 5.7%); type: functional
[24] = Antitumor activity against mouse EAT implanted in Balb/C mouse assessed as change in paw volume at 3 mg/kg, ip administered on day 3 post tumor inoculation measured on day 12 by plethysmometer analysis (reference value: 125.5 +/- 7.5%); type: functional

Structure (SMILES) | GI50 [1] [µM] | GI50 [2] [µM] | GI50 [4] [µM] | GI50 [6] [µM] | GI50 [7] [µM] | GI50 [9] [µM] | GI50 at 48 h [3] [µM] | GI50 [5] [µM] | GI50 [8] [µM] | GI50 [10] [µM] | also measured
S=C(NCCc1ccccc1)N/N=C/c1cccs1 | > 100 | > 100 | > 100 | > 100 | > 100 | > 100 | > 100 | > 100 | > 100 | > 100 | –
C=CCNC(=S)N/N=C/c1cccs1 | > 100 | > 100 | > 100 | 21.2 | 6 | > 100 | > 100 | > 100 | > 100 | > 100 | –
CN1C(C(=O)Nc2ccccn2)=C(O)c2ccccc2S1(=O)=O [PIROXICAM] | – | – | – | – | – | – | – | – | – | – | Activity [11]: 52.3%; Activity [12]: 34.9%; Activity [13]: 42.2%; Activity [14]: 57.2%; Activity [15]: 47.3%
S=C(N/N=C/c1cccs1)Nc1cccc2ccccc12 | > 100 | > 100 | 12.7 | 15.2 | 1.8 | > 100 | 82.4 | 6.6 | > 100 | > 100 | –
COc1cc2c(c(OC)c1OC)-c1ccc(OC)c(=O)cc1[C@@H](NC(C)=O)CC2 [COLCHICINE] | – | – | – | – | – | – | – | – | – | – | Activity [16]: 12.6%; Activity [17]: 8.9%; Activity [18]: 21.5%; Activity [19]: 57.5%
COc1cccc2c1C(=O)c1c(O)c3c(c(O)c1C2=O)C[C@@](O)(C(=O)CO)C[C@@H]3O[C@H]1C[C@H](N)[C@H](O)[C@H](C)O1 [DOXORUBICIN] | < 0.046 | 0.3 | < 0.046 | < 0.046 | < 0.046 | < 0.046 | < 0.046 | 0.21 | 0.05 | 0.13 | Activity [20]: 43.7%; Activity [21]: 69.8%; Activity [22]: 97.9%; Activity [23]: 55.6%; Activity [24]: 39.6%

More lines, main results first:

GI50 [1] [µM] | GI50 [2] [µM] | GI50 [4] [µM] | GI50 [6] [µM] | GI50 [7] [µM] | GI50 [9] [µM] | Structure (SMILES) | GI50 at 48 h [3] [µM] | GI50 [5] [µM] | GI50 [8] [µM] | GI50 [10] [µM] | also measured
38.6 | > 100 | 12.6 | 19.5 | < 0.9 | 80.6 | Cc1ccc(NC(=S)N/N=C/c2cccs2)cc1 | 17.6 | 4.8 | 16.8 | 29.7 | –
> 100 | > 100 | > 100 | > 100 | 1.7 | > 100 | COc1ccc(NC(=S)N/N=C/c2cccs2)cc1 | > 100 | > 100 | > 100 | > 100 | –
> 100 | > 100 | > 100 | 82.6 | 1.6 | > 100 | CCc1ccc(NC(=S)N/N=C/c2cccs2)cc1 | 17.6 | > 100 | > 100 | > 100 | –
> 100 | > 100 | 8.3 | 7.4 | 2 | > 100 | S=C(N/N=C/c1cccs1)Nc1ccc(Cl)cc1 | 14.7 | 2.8 | 15.8 | > 100 | –
94.6 | > 100 | 74.7 | 50.4 | 16.7 | > 100 | S=C(N/N=C/c1cccs1)Nc1ccccc1 | > 100 | > 100 | > 100 | > 100 | –
> 100 | > 100 | 26 | 5.6 | 16.4 | 45.9 | S=C(N/N=C/c1cccs1)Nc1cccnc1 | 45.4 | > 100 | > 100 | > 100 | –
